Measurements from ChEMBL document CHEMBL3621182, “Adenosine analogs as inhibitors of tyrosyl-tRNA synthetase: Design, synthesis and antibacterial evaluation” (Bioorg Med Chem, 2015).
≈ marks a conversion by molar mass, not a printed value.

test system: not listed separately; experiment: Inhibition of Staphylococcus aureus tyrosyl-tRNA synthetase
Method in brief: (§1)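 Tritiated tyrosine aminoacylation at 37°C. Mix (final): 100 mM Tris/Cl pH 7.9, 50 mM KCl, 16 mM MgCl2, 5 mM ATP, 3 mM DTT, 4 mg/ml E. coli MRE600 tRNA, 10 µM L-tyrosine including 0.3 µM L-[ring-3,5-3H]tyrosine. TyrRS (0.2 nM) preincubated 10 min at room temperature with a range of inhibitor concentrations. TCA precipitation onto filters, scintillation counting. Linear rates, under 50% tRNA acylation; IC50 at half activity.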

Row | IC50 [µM] | SMILES
1 | < 0.001 | N[C@@H](Cc1ccc(O)cc1)C(=O)N[C@H](C(=O)O)[C@H]1[C@H](O)[C@]2(O)CO[C@@H]([C@@H]2O)N1O

test system: not listed separately; experiment: Inhibition of Staphylococcus aureus tyrosyl-tRNA synthetase expressed in Escherichia coli assessed as reduction in tRNA aminoacylation pre-incubated for 10 mins before addition of Escherichia coli MRE600 tRNA and L-tyrosine; method in brief: as §1

Row | IC50 [µM] | SMILES
2 | 9.3 | Nc1ncnc2c1ncn2[C@@H]1O[C@H](COC(=O)Cc2cccc(O)c2)[C@@H](O)[C@H]1O
3 | 19 | CC1(C)O[C@@H]2[C@H](O1)[C@@H](COC(=O)Cc1ccc(O)cc1)O[C@H]2n1cnc2c(N)ncnc21
4 | > 100 | COc1ccc(CC(=O)OC[C@H]2O[C@@H](n3cnc4c(N)ncnc43)[C@H](O)[C@@H]2O)cc1OC
5 | 8.1 | Nc1ncnc2c1ncn2[C@@H]1O[C@H](COC(=O)Cc2ccc(Cl)cc2)[C@@H](O)[C@H]1O
6 | 55 | CC1(C)O[C@@H]2[C@H](O1)[C@@H](COC(=O)Cc1ccccc1O)O[C@H]2n1cnc2c(N)ncnc21
7 | 47 | CC1(C)O[C@@H]2[C@H](O1)[C@@H](COC(=O)Cc1ccccc1Cl)O[C@H]2n1cnc2c(N)ncnc21
8 | 77 | CCCCCC(=O)OC[C@H]1O[C@@H](n2cnc3c(N)ncnc32)[C@H](O)[C@@H]1O
9 | 1.1 | CC1(C)O[C@@H]2[C@H](O1)[C@@H](COC(=O)Cc1cccc(F)c1)O[C@H]2n1cnc2c(N)ncnc21
10 | 28 | Nc1ncnc2c1ncn2[C@@H]1O[C@H](COC(=O)c2cccc(Cl)c2)[C@@H](O)[C@H]1O

test system: Escherichia coli; experiment: Antimicrobial activity against Escherichia coli ATCC 8739 by MTT assay; type: functional
Method in brief: (§2)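 Broth microdilution in LB medium with MTT read-out. Compound stock 1000 µg/ml in DMSO, diluted serially with sterile medium (50% v/v DMSO in PBS). Inoculum about 10^5 cfu/mL, incubated at 37°C. Then 3 mg/mL MTT in PBS added, 4-5 h at room temperature. Dye extracted with 10% SDS containing 5% isopropanol and HCl for 8-10 h. Absorbance at 570 nm gives MIC50.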

Row | MIC50 [µg/mL] | SMILES
11 | 37 (≈ 92.2 µM) | Nc1ncnc2c1ncn2[C@@H]1O[C@H](COC(=O)Cc2cccc(O)c2)[C@@H](O)[C@H]1O
12 | 44.6 (≈ 101 µM) | CC1(C)O[C@@H]2[C@H](O1)[C@@H](COC(=O)Cc1ccc(O)cc1)O[C@H]2n1cnc2c(N)ncnc21
13 | 16.5 (≈ 37 µM) | COc1ccc(CC(=O)OC[C@H]2O[C@@H](n3cnc4c(N)ncnc43)[C@H](O)[C@@H]2O)cc1OC
14 | 7.7 (≈ 18.3 µM) | Nc1ncnc2c1ncn2[C@@H]1O[C@H](COC(=O)Cc2ccc(Cl)cc2)[C@@H](O)[C@H]1O
15 | 37.2 (≈ 84.3 µM) | CC1(C)O[C@@H]2[C@H](O1)[C@@H](COC(=O)Cc1ccccc1O)O[C@H]2n1cnc2c(N)ncnc21
16 | 29 (≈ 63.1 µM) | CC1(C)O[C@@H]2[C@H](O1)[C@@H](COC(=O)Cc1ccccc1Cl)O[C@H]2n1cnc2c(N)ncnc21
17 | > 100 | CCCCCC(=O)OC[C@H]1O[C@@H](n2cnc3c(N)ncnc32)[C@H](O)[C@@H]1O
18 | 60.3 (≈ 136 µM) | CC1(C)O[C@@H]2[C@H](O1)[C@@H](COC(=O)Cc1cccc(F)c1)O[C@H]2n1cnc2c(N)ncnc21
19 | 11.3 (≈ 27.8 µM) | Nc1ncnc2c1ncn2[C@@H]1O[C@H](COC(=O)c2cccc(Cl)c2)[C@@H](O)[C@H]1O

test system: Staphylococcus aureus; experiment: Antimicrobial activity against Staphylococcus aureus ATCC 6538 by MTT assay; type: functional; method in brief: as §2

Row | MIC50 [µg/mL] | SMILES
20 | > 100 | Nc1ncnc2c1ncn2[C@@H]1O[C@H](COC(=O)Cc2cccc(O)c2)[C@@H](O)[C@H]1O
21 | > 100 | CC1(C)O[C@@H]2[C@H](O1)[C@@H](COC(=O)Cc1ccc(O)cc1)O[C@H]2n1cnc2c(N)ncnc21
22 | > 100 | COc1ccc(CC(=O)OC[C@H]2O[C@@H](n3cnc4c(N)ncnc43)[C@H](O)[C@@H]2O)cc1OC
23 | 13.8 (≈ 32.9 µM) | Nc1ncnc2c1ncn2[C@@H]1O[C@H](COC(=O)Cc2ccc(Cl)cc2)[C@@H](O)[C@H]1O
24 | > 100 | CC1(C)O[C@@H]2[C@H](O1)[C@@H](COC(=O)Cc1ccccc1O)O[C@H]2n1cnc2c(N)ncnc21
25 | > 100 | CC1(C)O[C@@H]2[C@H](O1)[C@@H](COC(=O)Cc1ccccc1Cl)O[C@H]2n1cnc2c(N)ncnc21
26 | > 100 | CCCCCC(=O)OC[C@H]1O[C@@H](n2cnc3c(N)ncnc32)[C@H](O)[C@@H]1O
27 | > 100 | CC1(C)O[C@@H]2[C@H](O1)[C@@H](COC(=O)Cc1cccc(F)c1)O[C@H]2n1cnc2c(N)ncnc21
28 | 9.4 (≈ 23.2 µM) | Nc1ncnc2c1ncn2[C@@H]1O[C@H](COC(=O)c2cccc(Cl)c2)[C@@H](O)[C@H]1O

test system: Pseudomonas aeruginosa; experiment: Antimicrobial activity against Pseudomonas aeruginosa ATCC 9027 by MTT assay; type: functional; method in brief: as §2

Row | MIC50 [µg/mL] | SMILES
29 | 27.3 (≈ 68 µM) | Nc1ncnc2c1ncn2[C@@H]1O[C@H](COC(=O)Cc2cccc(O)c2)[C@@H](O)[C@H]1O
30 | 17.4 (≈ 39.4 µM) | CC1(C)O[C@@H]2[C@H](O1)[C@@H](COC(=O)Cc1ccc(O)cc1)O[C@H]2n1cnc2c(N)ncnc21
31 | 10.2 (≈ 22.9 µM) | COc1ccc(CC(=O)OC[C@H]2O[C@@H](n3cnc4c(N)ncnc43)[C@H](O)[C@@H]2O)cc1OC
32 | 19.9 (≈ 47.4 µM) | Nc1ncnc2c1ncn2[C@@H]1O[C@H](COC(=O)Cc2ccc(Cl)cc2)[C@@H](O)[C@H]1O
33 | 23 (≈ 52.1 µM) | CC1(C)O[C@@H]2[C@H](O1)[C@@H](COC(=O)Cc1ccccc1O)O[C@H]2n1cnc2c(N)ncnc21
34 | 28 (≈ 60.9 µM) | CC1(C)O[C@@H]2[C@H](O1)[C@@H](COC(=O)Cc1ccccc1Cl)O[C@H]2n1cnc2c(N)ncnc21
35 | > 100 | CCCCCC(=O)OC[C@H]1O[C@@H](n2cnc3c(N)ncnc32)[C@H](O)[C@@H]1O
36 | 12.9 (≈ 29.1 µM) | CC1(C)O[C@@H]2[C@H](O1)[C@@H](COC(=O)Cc1cccc(F)c1)O[C@H]2n1cnc2c(N)ncnc21
37 | 8.7 (≈ 21.4 µM) | Nc1ncnc2c1ncn2[C@@H]1O[C@H](COC(=O)c2cccc(Cl)c2)[C@@H](O)[C@H]1O
